The source of these data is BindingDB's records for doi:10.1021/acs.jnatprod.5b00637 (University of Eastern Piedmont, 2016).

The term IC50 denotes the concentration at which inhibition is half-maximal. Lower therefore signals greater potency.

This experiment addresses Signal transducer and activator of transcription 3 (Homo sapiens, UniProt P40763). In words: Inhibition of IFN gamma-induced STAT3 (unknown origin) activation in HeLa-STAT3-Luc cells after 6 hrs by luciferase reporter gene assay. Summed up:
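HeLa-STAT3-Luc reporter cells (15 × 10⁴ cells/mL, DMEM with 10% FBS, 37 °C, 5% CO2) were preincubated with the compounds at rising concentrations, then stimulated with IFNγ for 6 h. Lysate luciferase is expressed as percent inhibition, with IFNγ-induced activity set as 100%.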

Signal transducer and activator of transcription 3, sequence (P40763 whole entry): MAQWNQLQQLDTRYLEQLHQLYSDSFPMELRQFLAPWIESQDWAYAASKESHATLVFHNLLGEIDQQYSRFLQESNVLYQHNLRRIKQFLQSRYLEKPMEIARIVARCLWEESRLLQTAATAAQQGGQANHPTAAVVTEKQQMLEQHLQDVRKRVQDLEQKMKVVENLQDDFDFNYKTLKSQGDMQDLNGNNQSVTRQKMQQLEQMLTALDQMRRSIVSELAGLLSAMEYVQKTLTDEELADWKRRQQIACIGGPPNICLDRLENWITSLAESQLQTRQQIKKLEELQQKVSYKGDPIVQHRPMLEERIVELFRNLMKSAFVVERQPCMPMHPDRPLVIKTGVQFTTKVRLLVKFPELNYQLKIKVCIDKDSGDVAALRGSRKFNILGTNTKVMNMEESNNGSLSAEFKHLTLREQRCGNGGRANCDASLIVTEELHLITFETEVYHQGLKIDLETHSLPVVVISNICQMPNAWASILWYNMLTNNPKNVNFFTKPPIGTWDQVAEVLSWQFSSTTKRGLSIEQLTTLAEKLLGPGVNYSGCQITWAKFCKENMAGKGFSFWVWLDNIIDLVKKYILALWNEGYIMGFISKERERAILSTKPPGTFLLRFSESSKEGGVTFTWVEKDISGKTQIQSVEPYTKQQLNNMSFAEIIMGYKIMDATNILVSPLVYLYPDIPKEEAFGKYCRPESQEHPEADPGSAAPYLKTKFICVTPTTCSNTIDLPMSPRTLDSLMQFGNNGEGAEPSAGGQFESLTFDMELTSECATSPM

Consider `CC(C)=CC(=O)C[C@H](C)c1ccc(C)cc1` [(+)-(S)-ar-turmerone], for which 14.2 µM corresponded to half-maximal inhibition (IC50).
